Drawing on BindingDB's records for doi:10.1016/j.bmcl.2009.10.078 (Niddk, 2009), this text covers IC50 for 7 compounds.

The assay addresses T1, Protein Tat (Human immunodeficiency virus type 1 group M subtype B (isolate HXB2), UniProt P04608).
T1 sequence (P04608 whole entry): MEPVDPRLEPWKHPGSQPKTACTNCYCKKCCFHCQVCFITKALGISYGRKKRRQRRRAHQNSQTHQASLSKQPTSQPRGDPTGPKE
The experiment in a line: Inhibition of HIV1 TAT transfected to human HeLa cells assessed as decrease in luminescence after 48 hrs by duel luciferase reporter gene assay. A digest of the protocol:
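HeLa cells stably carrying HIV-1 Tat and firefly luciferase on one bicistronic mRNA plus an HIV-1 LTR-renilla luciferase reporter. IC50 taken from dose-dependent fall in renilla luminescence (Tat-TAR function); firefly signal monitors Tat expression/cytotoxicity.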
In general terms: A reporter such as luciferase makes a cellular process visible.
For the compound `NC(=O)CCNC[C@H](Cc1ccc(O)cc1)NC[C@H](Cc1ccc(O)cc1)NC[C@H](Cc1ccc(O)cc1)NC[C@H](Cc1ccc(O)cc1)NC[C@@H](N)Cc1ccc(O)cc1`, the half-maximal inhibitory concentration (IC50) (in general, the point on the concentration scale where inhibition reaches its midpoint) turned out to be 30 µM. For the compound `C[C@@H](CN[C@H](CN[C@H](CN[C@H](CNCCC(N)=O)Cc1ccc(O)cc1)Cc1ccc(O)cc1)Cc1ccc(O)cc1)NC[C@H](Cc1ccc(O)cc1)NC[C@@H](N)Cc1ccc(O)cc1`, the IC50 came to 6 µM.

Consider `NCCCC[C@@H](CN[C@H](CNCCC(N)=O)Cc1ccc(O)cc1)NC[C@H](Cc1ccc(O)cc1)NC[C@H](CCCCN)NC[C@H](Cc1ccc(O)cc1)NC[C@@H](N)Cc1ccc(O)cc1`, for which the IC50 turned out to be 35 µM. In the case of `NC(=O)CCNC[C@H](Cc1ccc(O)cc1)NC[C@H](Cc1ccc(O)cc1)NC[C@@H](N)Cc1ccc(O)cc1` it was 19 µM; in that of `C[C@@H](CN[C@H](CN[C@H](CN[C@H](CNCCC(N)=O)Cc1ccc(O)cc1)Cc1ccc(O)cc1)Cc1ccc(O)cc1)NC[C@H](Cc1ccc(O)cc1)NC[C@H](Cc1ccc(O)cc1)NC[C@H](Cc1ccc(O)cc1)NC[C@@H](N)Cc1ccc(O)cc1`, 0.9 µM. In the case of `NCCCC[C@@H](CN[C@H](CNCCC(N)=O)Cc1ccc(O)cc1)NC[C@H](Cc1ccc(O)cc1)NC[C@H](CCCCN)NC[C@H](Cc1c[nH]c2ccccc12)NC[C@@H](N)Cc1ccc(O)cc1` it was 10 µM; in that of `NCCCC[C@@H](CN[C@H](CN[C@H](CN[C@H](CNCCC(N)=O)Cc1ccc(O)cc1)Cc1ccc(O)cc1)Cc1ccc(O)cc1)NC[C@H](Cc1ccc(O)cc1)NC[C@@H](N)Cc1ccc(O)cc1`, 12 µM.
